Experimental findings from ChEMBL document CHEMBL1156088, “Synthesis and biological activity of novel oxazolidinones” (2009) are described below.

What all share (type): functional
One assay relates to Enterococcus faecium. Nature of the assay: Antibacterial activity against vancomycin-resistant Enterococcus faecium 6A by NCCLS method. The method in brief: (§1)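 In vitro MIC determined by the NCCLS method against a panel of gram-positive bacteria. Ranbezolid and linezolid were run alongside as reference standards.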
The subject of another assay is Streptococcus pyogenes. Put plainly: Antibacterial activity against Streptococcus pyogenes ATCC 19615 by NCCLS method. Put shortly:
(§2)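 In vitro MIC determination by the NCCLS method against a panel of gram-positive bacteria. Two oxazolidinone reference standards were tested alongside.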

Assay [1] concerns Staphylococcus aureus. Nature of the assay: Antibacterial activity against Staphylococcus aureus 15187 by NCCLS method. The method in brief:
as §2

In assay [2] the test system is Staphylococcus aureus. Put plainly: Antibacterial activity against methicillin-resistant Staphylococcus aureus 33 by NCCLS method. Put shortly:
as §1

Assay [3] concerns Staphylococcus aureus. Nature of the assay: Antibacterial activity against Staphylococcus aureus ATCC 25923 by NCCLS method. The method in brief: as §2
Assay [4] deals with Staphylococcus aureus. Nature of the assay: Antibacterial activity against methicillin-resistant Staphylococcus aureus 562 by NCCLS method. Put shortly: as §1
For a further assay, the system named is Enterococcus faecalis. Nature of the assay: Antibacterial activity against Enterococcus faecalis ATCC 29212 by NCCLS method. The method in brief: as §2
The next assay relates to Streptococcus pneumoniae. Nature of the assay: Antibacterial activity against Streptococcus pneumoniae ATCC 6303 by NCCLS method. Put shortly: as §2

The structures appear in SMILES notation. In brackets after ≈: the same amount, converted by molar mass. A value given as a limit tells only on which side of the number the result lay.

As a reminder, the MIC is the lowest concentration found to suppress growth. As for `O=C1O[C@@H](CO)CN1c1ccc(N2CCN(Cc3ccc([N+](=O)[O-])o3)CC2)c(F)c1`, the MIC with Enterococcus faecium, against Streptococcus pyogenes, against Staphylococcus aureus [1], against Staphylococcus aureus [2], against Staphylococcus aureus [3] and against Staphylococcus aureus [4] was above 16 µg/mL in each case. Moreover, the MIC against Enterococcus faecalis and with Streptococcus pneumoniae was above 16 µg/mL in each case.

For `O=C(/C=C/c1ccccc1)NC[C@H]1CN(c2ccc(N3CCN(Cc4ccc([N+](=O)[O-])o4)CC3)c(F)c2)C(=O)O1`, the MIC against Enterococcus faecium, against Streptococcus pyogenes, against Staphylococcus aureus [1], in the assay on Staphylococcus aureus [2], against Staphylococcus aureus [3] and in the assay with Staphylococcus aureus [4] was above 16 µg/mL throughout. Also, the MIC with Enterococcus faecalis and in the assay on Streptococcus pneumoniae was above 16 µg/mL in each case.

Take `O=C(NC[C@H]1CN(c2ccc(N3CCN(Cc4ccc([N+](=O)[O-])o4)CC3)c(F)c2)C(=O)O1)c1ccc([N+](=O)[O-])s1`: the MIC in the assay with Enterococcus faecium, against Streptococcus pyogenes, with Staphylococcus aureus [1], against Staphylococcus aureus [2], in the assay with Staphylococcus aureus [3] and in the assay on Staphylococcus aureus [4] was above 16 µg/mL each time. The MIC with Enterococcus faecalis and in the assay with Streptococcus pneumoniae was above 16 µg/mL throughout.

For the compound `O=C(/C=C/c1ccc2c(c1)OCO2)NC[C@H]1CN(c2ccc(N3CCN(Cc4ccc([N+](=O)[O-])o4)CC3)c(F)c2)C(=O)O1`, the MIC in the assay with Enterococcus faecium, against Streptococcus pyogenes, against Staphylococcus aureus [1], in the assay on Staphylococcus aureus [2], against Staphylococcus aureus [3] and against Staphylococcus aureus [4] was above 16 µg/mL in each case. The minimum inhibitory concentration (MIC) against Enterococcus faecalis and against Streptococcus pneumoniae was above 16 µg/mL in each case.

In the case of `O=C1O[C@@H](CNc2ccon2)CN1c1ccc(N2CCN(Cc3ccc([N+](=O)[O-])o3)CC2)c(F)c1`, the MIC stood at 2 µg/mL (≈ 4.11 µM) against Enterococcus faecium; 1 µg/mL (≈ 2.06 µM) against Streptococcus pyogenes; 2 µg/mL (≈ 4.11 µM) against Staphylococcus aureus [1]; 2 µg/mL (≈ 4.11 µM) in the assay with Staphylococcus aureus [2]; 2 µg/mL (≈ 4.11 µM) against Staphylococcus aureus [3]; 2 µg/mL (≈ 4.11 µM) against Staphylococcus aureus [4]. For the same compound, the MIC turned out to be 2 µg/mL (≈ 4.11 µM) with Enterococcus faecalis and 1 µg/mL (≈ 2.06 µM) against Streptococcus pneumoniae.

In the case of `O=C(NC[C@H]1CN(c2ccc(N3CCN(Cc4ccc([N+](=O)[O-])o4)CC3)c(F)c2)C(=O)O1)c1ccc([N+](=O)[O-])o1`, the minimum inhibitory concentration (MIC) in the assay on Enterococcus faecium is above 8 µg/mL; against Streptococcus pyogenes, above 8 µg/mL; with Staphylococcus aureus [1] it was 2 µg/mL (≈ 3.58 µM); against Staphylococcus aureus [2], 2 µg/mL (≈ 3.58 µM); against Staphylococcus aureus [3], 8 µg/mL (≈ 14.3 µM); against Staphylococcus aureus [4] it was 1 µg/mL (≈ 1.79 µM). Also, the MIC against Enterococcus faecalis turned out to be 4 µg/mL (≈ 7.16 µM); in the assay on Streptococcus pneumoniae it was 8 µg/mL (≈ 14.3 µM).

In the case of `O=C(NC[C@H]1CN(c2ccc(N3CCN(Cc4ccc([N+](=O)[O-])o4)CC3)c(F)c2)C(=O)O1)c1ccc(Br)o1`, the MIC against Enterococcus faecium, in the assay on Streptococcus pyogenes, in the assay with Staphylococcus aureus [1], against Staphylococcus aureus [2], in the assay on Staphylococcus aureus [3] and against Staphylococcus aureus [4] was above 16 µg/mL in each case. For the same compound, the MIC in the assay on Enterococcus faecalis and with Streptococcus pneumoniae was above 16 µg/mL in each case.

For `O=C(/C=C/c1ccc(F)cc1)NC[C@H]1CN(c2ccc(N3CCN(Cc4ccc([N+](=O)[O-])o4)CC3)c(F)c2)C(=O)O1`, the minimal inhibitory concentration (MIC) in the assay on Enterococcus faecium, against Streptococcus pyogenes, with Staphylococcus aureus [1], against Staphylococcus aureus [2], with Staphylococcus aureus [3] and against Staphylococcus aureus [4] was above 16 µg/mL in each case. The MIC in the assay on Enterococcus faecalis and against Streptococcus pneumoniae was above 16 µg/mL in each case.

As to `O=C(NC[C@H]1CN(c2ccc(N3CCN(Cc4ccc([N+](=O)[O-])o4)CC3)c(F)c2)C(=O)O1)c1cc2ccccc2o1`, the MIC with Enterococcus faecium, with Streptococcus pyogenes, in the assay on Staphylococcus aureus [1], against Staphylococcus aureus [2], with Staphylococcus aureus [3] and against Staphylococcus aureus [4] was above 16 µg/mL each time. Further, the MIC with Enterococcus faecalis and against Streptococcus pneumoniae was above 16 µg/mL throughout.

With `O=C1O[C@@H](COc2ccon2)CN1c1ccc(N2CCN(Cc3ccc([N+](=O)[O-])o3)CC2)c(F)c1`, the MIC against Enterococcus faecium, in the assay with Streptococcus pyogenes, against Staphylococcus aureus [1], with Staphylococcus aureus [2], against Staphylococcus aureus [3] and against Staphylococcus aureus [4] was above 16 µg/mL in each case. Also, the MIC against Enterococcus faecalis and with Streptococcus pneumoniae was above 16 µg/mL each time.
